In experiment [1] the target is T1, DNA topoisomerase 1 (Homo sapiens) (UniProt P11387).
T1 sequence (whole entry): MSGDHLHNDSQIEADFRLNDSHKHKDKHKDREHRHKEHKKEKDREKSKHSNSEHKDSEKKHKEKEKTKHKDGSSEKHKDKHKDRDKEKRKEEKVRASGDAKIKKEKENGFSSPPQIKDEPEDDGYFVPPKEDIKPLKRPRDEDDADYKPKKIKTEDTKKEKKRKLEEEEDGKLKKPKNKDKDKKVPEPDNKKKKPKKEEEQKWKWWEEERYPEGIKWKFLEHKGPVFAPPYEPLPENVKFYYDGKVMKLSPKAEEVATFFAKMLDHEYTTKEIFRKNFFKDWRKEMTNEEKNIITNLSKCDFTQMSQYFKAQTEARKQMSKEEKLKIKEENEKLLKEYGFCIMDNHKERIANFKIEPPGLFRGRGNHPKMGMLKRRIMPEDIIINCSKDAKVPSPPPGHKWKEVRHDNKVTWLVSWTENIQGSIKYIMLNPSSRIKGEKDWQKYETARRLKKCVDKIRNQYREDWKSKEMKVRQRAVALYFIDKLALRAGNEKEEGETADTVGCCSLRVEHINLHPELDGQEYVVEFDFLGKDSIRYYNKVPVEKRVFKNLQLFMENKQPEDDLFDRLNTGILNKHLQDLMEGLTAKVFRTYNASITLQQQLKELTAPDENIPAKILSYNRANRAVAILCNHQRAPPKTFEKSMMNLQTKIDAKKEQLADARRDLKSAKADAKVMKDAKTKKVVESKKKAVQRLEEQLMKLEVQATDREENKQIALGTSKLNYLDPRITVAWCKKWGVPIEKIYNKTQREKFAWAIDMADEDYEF
Nature of the experiment: Inhibition of recombinant human DNA topoisomerase 1 at 20 uM using supercoiled pBR322 DNA as substrate after 30 mins by densitometric analysis relative to control. In outline:
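Relaxation of 100 ng supercoiled pBR322 by 1 unit recombinant human topo I, 37 °C for 30 min, in 10 mM Tris-HCl pH 7.9, 150 mM NaCl, 0.1% BSA, 1 mM spermidine, 5% glycerol. Stopped with sarcosyl solution, run on 1% agarose/TAE at 15 V for 7 h, ethidium bromide stained, bands quantified by densitometry. Camptothecin as positive control. Compounds first screened at 100 μM; those over 30% inhibition retested at 20 μM.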

The target of experiment [2] is DNA topoisomerase 2-alpha (Homo sapiens) (UniProt P11388). As to the kind of experiment: Inhibition of recombinant human DNA topoisomerase 2-alpha at 20 uM using supercoiled pBR322 DNA as substrate after 30 mins by densitometric analysis relative to control. The procedure, abridged:
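200 ng supercoiled pBR322 with 4 units human topo IIα, 30 min at 30 °C, in 10 mM Tris–HCl pH 7.9, 50 mM NaCl, 5 mM MgCl2, 1 mM EDTA, 1 mM ATP, 15 μg/mL BSA. Stopped with EDTA, run on 1% agarose/TAE at 60 V for 1 h, bands quantified by densitometry. Etoposide as positive control. Screening at 100 μM; above 30% inhibition, retested at 20 μM.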

Experiment [3] has the same target. As to the kind of experiment: Potency index, ratio of test compound activity to etoposide activity for recombinant human DNA topoisomerase 2-alpha at 20 uM.

Sequence of DNA topoisomerase 2-alpha (Homo sapiens) (P11388 whole entry): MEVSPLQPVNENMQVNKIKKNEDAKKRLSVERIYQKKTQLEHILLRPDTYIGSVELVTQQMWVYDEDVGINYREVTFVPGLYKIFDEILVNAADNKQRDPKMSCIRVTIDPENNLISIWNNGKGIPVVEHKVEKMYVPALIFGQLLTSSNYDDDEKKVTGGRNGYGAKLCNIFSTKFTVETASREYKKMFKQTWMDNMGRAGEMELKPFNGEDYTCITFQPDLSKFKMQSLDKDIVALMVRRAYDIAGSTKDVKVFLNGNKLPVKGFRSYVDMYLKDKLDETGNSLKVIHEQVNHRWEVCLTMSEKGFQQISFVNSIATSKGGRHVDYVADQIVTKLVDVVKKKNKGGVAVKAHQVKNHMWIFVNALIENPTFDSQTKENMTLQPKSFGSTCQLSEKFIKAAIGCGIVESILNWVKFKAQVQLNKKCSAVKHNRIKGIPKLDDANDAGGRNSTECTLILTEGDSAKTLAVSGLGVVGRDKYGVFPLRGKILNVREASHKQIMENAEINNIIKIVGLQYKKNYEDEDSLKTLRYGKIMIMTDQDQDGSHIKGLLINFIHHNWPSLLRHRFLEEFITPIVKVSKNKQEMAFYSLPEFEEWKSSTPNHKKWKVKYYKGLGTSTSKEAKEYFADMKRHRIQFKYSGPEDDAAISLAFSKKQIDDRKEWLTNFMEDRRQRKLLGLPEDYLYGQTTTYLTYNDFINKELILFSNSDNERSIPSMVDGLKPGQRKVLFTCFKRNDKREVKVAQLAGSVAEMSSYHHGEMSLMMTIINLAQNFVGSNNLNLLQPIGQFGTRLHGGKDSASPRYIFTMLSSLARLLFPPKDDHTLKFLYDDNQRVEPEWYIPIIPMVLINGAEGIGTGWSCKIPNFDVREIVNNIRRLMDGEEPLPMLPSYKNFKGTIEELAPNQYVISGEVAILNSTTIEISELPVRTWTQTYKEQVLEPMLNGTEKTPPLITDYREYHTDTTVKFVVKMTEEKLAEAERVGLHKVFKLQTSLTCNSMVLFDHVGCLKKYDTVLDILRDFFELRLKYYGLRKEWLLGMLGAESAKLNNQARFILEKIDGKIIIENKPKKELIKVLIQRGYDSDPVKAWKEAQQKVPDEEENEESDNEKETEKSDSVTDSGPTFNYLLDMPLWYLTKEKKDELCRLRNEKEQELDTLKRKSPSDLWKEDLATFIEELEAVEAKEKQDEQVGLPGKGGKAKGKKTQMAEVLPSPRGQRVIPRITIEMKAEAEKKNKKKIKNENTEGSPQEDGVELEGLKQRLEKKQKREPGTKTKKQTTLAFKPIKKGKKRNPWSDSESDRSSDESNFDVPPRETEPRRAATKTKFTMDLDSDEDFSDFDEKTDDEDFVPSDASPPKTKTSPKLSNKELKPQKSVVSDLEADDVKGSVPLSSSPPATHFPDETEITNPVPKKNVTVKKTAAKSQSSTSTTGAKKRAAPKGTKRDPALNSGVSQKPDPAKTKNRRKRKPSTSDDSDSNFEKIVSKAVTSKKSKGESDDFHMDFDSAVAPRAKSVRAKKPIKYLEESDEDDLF

In general, inhibition refers to the change of the read-out against control, counted positive when it falls. Regarding `Cc1ccc(-c2c3c(nc4cnc5ccccc5c24)-c2ccccc2OC3)cc1`, the inhibition in experiment [1] was found to be 11.1%; in experiment [2], 38.3%. In experiment [3], the Ratio stood at 1.25.

(Values after ChEMBL document CHEMBL4229571, “Development of 13H-benzo[f]chromeno[4,3-b][1,7]naphthyridines and their salts as potent cytotoxic agents and topoisomerase I/IIα inhibitors” (2018).)
